ChEMBL document CHEMBL4814043, “Optimization of a urea-containing series of nicotinamide phosphoribosyltransferase (NAMPT) activators” (Bioorg Med Chem Lett, 2021)
Values after ≈ are worked out from the molar mass of the structure shown. Blank lines part the entries; values can stand above or below the molecule they belong to. Active and inactive are the calls of the source. No cut-off for these calls is given here.

Experiments:
[1] = target: T1, Nicotinamide phosphoribosyltransferase (Homo sapiens, UniProt P43490); experiment: Activation of human NAMPT
Target sequence in this assay (P43490 whole entry): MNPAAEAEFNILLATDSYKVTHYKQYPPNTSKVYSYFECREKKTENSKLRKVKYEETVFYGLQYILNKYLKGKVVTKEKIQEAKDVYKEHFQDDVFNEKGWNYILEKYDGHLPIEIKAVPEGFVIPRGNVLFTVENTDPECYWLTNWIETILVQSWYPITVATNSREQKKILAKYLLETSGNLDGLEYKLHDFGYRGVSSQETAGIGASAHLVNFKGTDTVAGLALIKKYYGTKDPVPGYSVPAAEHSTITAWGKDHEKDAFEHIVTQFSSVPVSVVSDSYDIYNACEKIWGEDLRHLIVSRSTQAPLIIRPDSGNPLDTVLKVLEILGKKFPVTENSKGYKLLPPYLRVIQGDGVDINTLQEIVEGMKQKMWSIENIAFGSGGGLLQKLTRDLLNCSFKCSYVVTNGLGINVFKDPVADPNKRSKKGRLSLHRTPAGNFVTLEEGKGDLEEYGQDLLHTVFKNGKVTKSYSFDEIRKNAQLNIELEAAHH

[2] = Half life in mouse at 10 mg/kg, po; type: ADME, organism-based; conditions: in vivo
[3] = Cmax in mouse at 10 mg/kg, po; type: ADME, organism-based; design: route oral, dose 10 mg/kg; conditions: in vivo
[4] = AUC in mouse at 10 mg/kg, po; type: ADME, organism-based; design: dose 10 mg/kg; conditions: in vivo
[5] = Plasma clearance in mouse at 1 mg/kg, iv; type: ADME, organism-based
[6] = Oral bioavailability in mouse at 10 mg/kg; type: ADME, organism-based; conditions: in vivo
[7] = Volume of distribution in mouse at 1 mg/kg, iv; type: ADME, organism-based; conditions: in vivo
[8] = Metabolic stability in mouse liver microsomes assessed as parent compound remaining at 1 uM measured after 30 mins; type: ADME, Microsome; conditions: read-out: Stabilty
Outline: (§1)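 Compound at 1 µM incubated with human or mouse microsomes for 30 min; read-out is percent parent remaining.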

[9] = Permeability of compound at pH 7.4 by PAMPA assay; type: ADME; conditions: read-out: permeability
CYP1A2 = target: T2, CYP1A2 (Homo sapiens, UniProt P05177); experiment: Inhibition of CYP1A2 (unknown origin) at 10 uM measured after 10 mins; type: ADME
T2 sequence (P05177 whole entry): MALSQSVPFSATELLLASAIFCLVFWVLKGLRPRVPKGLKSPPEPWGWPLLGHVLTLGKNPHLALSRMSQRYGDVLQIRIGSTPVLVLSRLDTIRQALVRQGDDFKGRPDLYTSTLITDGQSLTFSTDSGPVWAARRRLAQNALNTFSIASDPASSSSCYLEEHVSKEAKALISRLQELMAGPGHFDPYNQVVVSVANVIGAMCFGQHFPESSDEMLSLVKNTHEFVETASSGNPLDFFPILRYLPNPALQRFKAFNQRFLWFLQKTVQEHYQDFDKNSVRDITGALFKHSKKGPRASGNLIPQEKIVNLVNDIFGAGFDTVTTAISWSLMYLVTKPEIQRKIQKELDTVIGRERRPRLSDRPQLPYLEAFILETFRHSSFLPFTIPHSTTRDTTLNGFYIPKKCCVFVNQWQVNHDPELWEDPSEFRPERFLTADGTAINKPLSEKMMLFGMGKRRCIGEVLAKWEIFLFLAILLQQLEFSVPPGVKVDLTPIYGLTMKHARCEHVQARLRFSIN
Outline: (§2)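 Each CYP isoform (1A2, 2C9, 2D6, 3A4) reacted with compound at 10 µM for 10 min; value reported as percent inhibition.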

CYP3A4 = CYP3A4 (Homo sapiens, UniProt P08684); experiment: Inhibition of CYP3A4 (unknown origin) at 10 uM measured after 10 mins; type: ADME; outline: as §2
[10] = target: T1, Nicotinamide phosphoribosyltransferase; experiment: Activation of NAMPT in human A549 cells assessed as increase in NAD+ level at 10 uM incubated for 4 hrs by LC-MS/MS analysis; type: cell-based; conditions: filed as activator
Outline: (§3)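 A549 cells exposed to 10 µM compound or DMSO vehicle for 4 hr, then harvested; NMN and NAD+ quantified by LC-MS/MS and normalized to cell protein; significance vs. vehicle control by P value.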
Target sequence in this assay (P43490 whole entry, looked up): as the sequence (P43490 whole entry) above

[11] = Metabolic stability in human liver microsomes assessed as parent compound remaining at 1 uM measured after 30 mins; type: ADME, Microsome; conditions: read-out: Stabilty; outline: as §1
[12] = Permeability of compound at pH 5 by PAMPA assay; type: ADME; conditions: read-out: permeability
[13] = 1-Octanol/PBS buffer distribution coefficient, log D of the compound at pH 7.4; type: physicochemical
Outline: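 Partitioning measured between 1-octanol and phosphate-buffered saline at pH 7.4.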

[14] = Solubility of compound at pH 1.2; type: physicochemical; conditions: buffer
[15] = target: T1, Nicotinamide phosphoribosyltransferase; experiment: Activation of NAMPT in human A549 cells assessed as increase in NMN level at 10 uM incubated for 4 hrs by LC-MS/MS analysis; type: cell-based; conditions: filed as activator; outline: as §3
Target sequence in this assay (P43490 whole entry, looked up): as the sequence (P43490 whole entry) above

[16] = Solubility of compound at pH 6.8; type: physicochemical; conditions: buffer
CYP2C9 = CYP2C9 (Homo sapiens, UniProt P11712); experiment: Inhibition of CYP2C9 (unknown origin) at 10 uM measured after 10 mins; type: ADME; outline: as §2
CYP2D6 = CYP2D6 (Homo sapiens, UniProt P10635); experiment: Inhibition of CYP2D6 (unknown origin) at 10 uM measured after 10 mins; type: ADME; outline: as §2
CYP2D6, sequence (P10635 whole entry): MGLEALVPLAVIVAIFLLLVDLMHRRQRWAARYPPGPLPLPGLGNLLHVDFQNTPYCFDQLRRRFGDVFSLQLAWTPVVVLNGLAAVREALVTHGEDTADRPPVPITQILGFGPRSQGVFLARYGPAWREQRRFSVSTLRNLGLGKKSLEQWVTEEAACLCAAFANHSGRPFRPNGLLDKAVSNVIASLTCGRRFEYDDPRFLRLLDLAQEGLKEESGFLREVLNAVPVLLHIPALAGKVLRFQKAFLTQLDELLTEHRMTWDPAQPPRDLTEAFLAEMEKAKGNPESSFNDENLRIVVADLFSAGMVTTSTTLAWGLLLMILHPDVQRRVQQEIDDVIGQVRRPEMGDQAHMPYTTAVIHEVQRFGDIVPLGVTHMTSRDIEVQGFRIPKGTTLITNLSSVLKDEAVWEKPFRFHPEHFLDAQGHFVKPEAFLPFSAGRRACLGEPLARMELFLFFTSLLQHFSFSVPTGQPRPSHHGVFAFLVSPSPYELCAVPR

CYP2C9, sequence (P11712 whole entry): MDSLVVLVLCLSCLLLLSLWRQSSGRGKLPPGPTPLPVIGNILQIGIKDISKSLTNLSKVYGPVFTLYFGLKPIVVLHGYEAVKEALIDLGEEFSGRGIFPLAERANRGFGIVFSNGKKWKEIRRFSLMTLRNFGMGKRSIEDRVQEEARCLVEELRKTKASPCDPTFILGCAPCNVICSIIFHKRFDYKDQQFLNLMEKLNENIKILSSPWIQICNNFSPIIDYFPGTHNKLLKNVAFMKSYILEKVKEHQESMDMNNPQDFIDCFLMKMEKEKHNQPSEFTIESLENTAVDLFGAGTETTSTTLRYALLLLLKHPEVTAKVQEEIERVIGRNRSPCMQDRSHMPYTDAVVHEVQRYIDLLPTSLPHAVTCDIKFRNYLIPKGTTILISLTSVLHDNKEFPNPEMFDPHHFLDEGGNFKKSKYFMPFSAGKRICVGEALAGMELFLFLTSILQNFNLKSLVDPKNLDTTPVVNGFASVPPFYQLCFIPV
CYP3A4, sequence (P08684 whole entry): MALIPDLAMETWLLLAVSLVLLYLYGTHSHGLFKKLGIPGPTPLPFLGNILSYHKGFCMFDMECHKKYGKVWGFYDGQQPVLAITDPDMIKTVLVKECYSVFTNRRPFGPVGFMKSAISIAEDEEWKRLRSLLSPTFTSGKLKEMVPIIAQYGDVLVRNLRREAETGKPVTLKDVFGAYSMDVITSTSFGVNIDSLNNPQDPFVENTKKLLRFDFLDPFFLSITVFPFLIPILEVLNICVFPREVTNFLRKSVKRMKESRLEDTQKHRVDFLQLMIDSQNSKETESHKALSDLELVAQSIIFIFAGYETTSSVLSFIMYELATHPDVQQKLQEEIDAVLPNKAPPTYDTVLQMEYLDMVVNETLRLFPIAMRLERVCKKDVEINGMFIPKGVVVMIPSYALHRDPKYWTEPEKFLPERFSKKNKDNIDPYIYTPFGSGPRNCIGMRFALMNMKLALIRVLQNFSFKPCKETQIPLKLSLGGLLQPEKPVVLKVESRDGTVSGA

- EC50 [1]: 7.75 µM
Structure (SMILES): CCOC(=O)c1ccc(NC(=O)NCc2c[nH]nn2)cc1

- EC50 [1]: 27.6 µM
Structure (SMILES): CCOC(=O)c1ccc(NC(=O)NCc2cocn2)cc1

- EC50 [1]: 1.85 µM
Structure (SMILES): CCOC(=O)c1ccc(NC(=O)NCc2cn[nH]c2)cc1

- EC50 [1]: 9.77 µM
Structure (SMILES): CCOC(=O)c1ccc(NC(=S)NCc2ccncc2)cc1

- EC50 [1]: 1.37 µM
Structure (SMILES): CCOC(=O)c1ccc(NC(=O)NCc2ccccc2)cc1

- EC50 [1]: 2.28 µM
Structure (SMILES): CCOC(=O)c1ccc(NC(=O)NC(C)c2ccncc2)cc1 (stereo not given)

- EC50 [1]: 10.8 µM
Structure (SMILES): CCOC(=O)c1ccc(NC(=O)OCc2ccncc2)cc1

- EC50 [1]: 69 µM
Structure (SMILES): CCOC(=O)c1ccc(NC(=O)NCc2cc[nH]n2)cc1

- EC50 [1]: > 100 µM
Structure (SMILES): CCOC(=O)c1ccc(NC(=O)NCc2ccnnc2)cc1

- EC50 [1]: 13.6 µM
Structure (SMILES): CCOC(=O)c1ccc(NC(=O)NCc2ccncn2)cc1

The next lines start with the molecule.

Structure (SMILES): O=C(NCc1ccncc1)Nc1ccc(S(=O)(=O)NCc2ccccc2)cc1
- EC50 [1]: 0.102 µM

Structure (SMILES): CCOC(=O)c1ccc(NC(=O)CCc2ccncc2)cc1
- EC50 [1]: 15.9 µM

Structure (SMILES): O=C(NCc1ccncc1)Nc1ccc(S(=O)(=O)N2CC3CCC(C2)O3)cc1
- EC50 [1]: 0.279 µM

Structure (SMILES): CN(C1CCCC1)S(=O)(=O)c1ccc(NC(=O)NCc2ccncc2)cc1
- EC50 [1]: 0.123 µM

Structure (SMILES): O=C(NCc1cnco1)Nc1ccc(S(=O)(=O)c2ccccc2)cc1
- EC50 [1]: 0.077 µM

Structure (SMILES): O=C(NCc1ccncc1)Nc1ccc(S(=O)(=O)Nc2ccccc2)cc1
- EC50 [1]: 0.41 µM

Structure (SMILES): CN(Cc1ccccc1)S(=O)(=O)c1ccc(NC(=O)NCc2ccncc2)cc1
- half-life [2]: 0.6 h
- Cmax [3]: 4950 ng/mL
- AUC [4]: 4510 ng·h/mL
- clearance [5]: 43 mL/min/kg
- bioavailability [6]: > 100%
- Vd [7]: 1.37 L/kg

Structure (SMILES): O=C(NCc1cn[nH]c1)Nc1ccc(S(=O)(=O)c2ccc(Cl)cc2)cc1
- half-life [2]: 3.2 h
- Cmax [3]: 9550 ng/mL
- remaining at 0.5 h, 1 µM [8]: 18%
- Papp [9]: 0.04 ×10⁻⁶ cm/s
- inhibition at 10 min, 10 µM (CYP1A2): 65%
- inhibition at 10 min, 10 µM (CYP3A4): 0%
- AUC [4]: 54500 ng·h/mL
- Activity [10]: Active
- remaining at 0.5 h, 1 µM [11]: 87%
- Papp [12]: < 0.01 ×10⁻⁶ cm/s
- logD [13]: 3.1
- clearance [5]: 3 mL/min/kg
- solubility [14]: 110 µg/mL (≈ 281 µM)
- Activity [15]: Active
- solubility [16]: 8.5 µg/mL (≈ 21.7 µM)
- bioavailability [6]: 80%
- inhibition at 10 min, 10 µM (CYP2C9): 96%
- inhibition at 10 min, 10 µM (CYP2D6): 95%
- EC50 [1]: 0.023 µM
- Vd [7]: 0.61 L/kg

Structure (SMILES): CNS(=O)(=O)c1ccc(NC(=O)NCc2ccncc2)cc1
- EC50 [1]: 3.23 µM

Structure (SMILES): CCOC(=O)c1ccc(N(C)C(=O)NCc2ccncc2)cc1
- EC50 [1]: > 100 µM

Structure (SMILES): CCOC(=O)c1ccc(NC(=O)N(C)Cc2ccncc2)cc1
- EC50 [1]: > 100 µM

Structure (SMILES): CCOC(=O)c1ccc(N/C(=N\C#N)NCc2ccncc2)cc1
- EC50 [1]: 41.4 µM

Structure (SMILES): O=C(NCc1ccncc1)Nc1ccc(S(=O)(=O)c2ccc(Cl)cc2)cc1
- EC50 [1]: 0.126 µM

Structure (SMILES): CCOC(=O)c1ccc(CC(=O)NCc2ccncc2)cc1
- EC50 [1]: > 100 µM

Structure (SMILES): O=C(NCc1ccncc1)Nc1ccc(S(=O)(=O)c2ccccc2)cc1
- EC50 [1]: 0.085 µM

Structure (SMILES): CN(C)S(=O)(=O)c1ccc(NC(=O)NCc2ccncc2)cc1
- EC50 [1]: 3.11 µM

Structure (SMILES): O=C(NCc1cnco1)Nc1ccc(S(=O)(=O)c2cccc(OC(F)(F)F)c2)cc1
- half-life [2]: 2.3 h
- Cmax [3]: 15300 ng/mL
- AUC [4]: 45200 ng·h/mL
- clearance [5]: 4 mL/min/kg
- bioavailability [6]: > 100%
- Vd [7]: 0.58 L/kg

Structure (SMILES): O=C(NCc1ccncc1)Nc1ccc(S(=O)(=O)N2CCc3ccccc3C2)cc1
- half-life [2]: 1 h
- Cmax [3]: 7860 ng/mL
- AUC [4]: 4270 ng·h/mL
- clearance [5]: 20 mL/min/kg
- bioavailability [6]: 47%
- EC50 [1]: 0.142 µM
- Vd [7]: 0.6 L/kg

Structure (SMILES): O=C(NCc1cn[nH]c1)Nc1ccc(S(=O)(=O)c2ccccc2)cc1
- half-life [2]: 2.5 h
- Cmax [3]: 2230 ng/mL
- AUC [4]: 9340 ng·h/mL
- clearance [5]: 8 mL/min/kg
- bioavailability [6]: 45%
- EC50 [1]: 0.028 µM
- Vd [7]: 1.12 L/kg
